XiGFP reactiv = activators of X-chromosome reactivation in mouse fibroblasts | XiGFP mouse fibroblasts, % GFP-positive cells imaging, 3 d; cells co-treated with 5-aza-dC sensitizer; scaled so ellipticine positive control = 100% | activation, % at 7.58 µM | hit rate 0.055% among 360,000;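 active = mean normalized replicate activation at least 10% and every replicate at or above 10%; inconclusive = only one of the two criteria met; inactive = mean below 10% and not all replicates reach 10%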;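 also: 0% = median of on-plate neutral control wells and 100% = ellipticine 6 µM median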
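Schedule: 3 d treatment, 15 min room-temperature fixation; system: 68-5-11 XiGFP fibroblast line; buffer or medium: DMEM plus 5-aza-dC sensitizer; control set: ellipticine 6 µM positive control; compound: one concentration, pinned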
Casp6 inh = blocks human caspase-6 cleavage activity | P55212 | inhibition, % at 12.5 µM | hit rate 0.53% among 350,000 | purified caspase-6, Z-VEID-R110 cleavage fluorescence;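 active = mean inhibition across replicates at least about 35%, with every replicate also reaching that limit, limit read from the data; inconclusive = only one of the two criteria met; inactive = neither criterion met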;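 also: 0% = median of neutral control wells and 100% = no fluorescence left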
Target sequence (P55212 24-179 limits assumed): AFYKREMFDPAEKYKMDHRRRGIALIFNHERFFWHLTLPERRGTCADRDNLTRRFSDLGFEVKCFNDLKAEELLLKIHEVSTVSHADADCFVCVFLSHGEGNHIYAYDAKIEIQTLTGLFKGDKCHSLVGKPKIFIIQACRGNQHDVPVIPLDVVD
Target sequence (P55212 194-293 limits assumed): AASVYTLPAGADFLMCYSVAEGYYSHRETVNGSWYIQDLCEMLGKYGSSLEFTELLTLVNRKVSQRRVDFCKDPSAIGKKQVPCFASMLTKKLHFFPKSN
CaV13 ICDI inh = Primary screen for inhibitors of IQ motif and Ca2+-dependent inactivation inhibitor domain binding in CACNA1D, Förster resonance energy transfer in living cells, … | HEK cells, CFP/YFP FRET ICDI-IQ, plate reader, 10 min; percent FRET-ratio fall versus neutral wells | hit rate 0.098% among 340,000 | AID 743397 | inhibition, % at 12.3 µM;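 active = mean replicate inhibition of at least 30% and at least 1% of replicates passing that level; inconclusive = only one of the two criteria is met; inactive = neither criterion is met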;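 also: 0% = median of the neutral control wells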
DENV2 CPE = DENV2-induced cell death inhibition; DENV2-infected cells, cytopathic effect rescue, plate reader; CPE inhibition, % at 9.99 µM; hit rate 1.7% among 350,000; in the data active = CPE inhibition above about 20%, passing the limit was not always enough; inconclusive = no clear call, values can overlap the other calls; tested in BHK-21 cells;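 also: 0% = median of neutral control wells and 100% = median of positive control wells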
FN deposit inh = fibronectin deposition inhibition; AH1F fibroblasts, Alexa488-fibronectin deposition fluorescence, overnight; inhibition, % at 12.6 µM; hit rate 0.086% among 350,000;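 active = mean inhibition across replicates of 30% or more, regardless of how many single replicates reach that level; inconclusive = mean under 30% yet at least half of replicates reach 30%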;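 also: positive control wells lacked labelled fibronectin entirely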
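Material – AH1F fibroblast monolayer, labelled fibronectin deposition · Reagent – labelled fibronectin 24 nM · Timing – 1 h adhesion, overnight exposure · Measured by – fluorescence at 485 nm excitation, 525 nm emission · Read-out – inhibition of fibronectin deposition signal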
CASP1 counter = caspase-1 (human) inhibition counter-screen; shares compounds with Casp6 inh; activity change, negative = inhibition, % at 35 µM; purified caspase-1, Z-YVAD-R110 cleavage fluorescence; 100 tested, under 10 active;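 active = compounds lowering fluorescence whose fitted half-maximal concentration is no more than twice their top tested dose; inconclusive = flat fit with 30 to 70% inhibition, or poor fit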
Numbers without * were called inactive; ? = inconclusive; nt = no result given; + = active, no number. In the library only some 2% were active in any assay of this set; here they are far more common.

SMILES	XiGFP reactiv	Casp6 inh	CaV13 ICDI inh	DENV2 CPE	FN deposit inh	others
COc1ccc([C@@H]2C/C=C\C[C@@H](c3ccc(F)cc3)NC(=O)CCC(=O)N2)c(OC)c1	0.2	nt	nt	nt	6.9
O=C(Nc1ccccc1F)N1CCCCN2[C@H](CO)[C@@H](c3ccc(C#Cc4ccccc4)cc3)[C@@H]2C1	0.2	0.4	nt	20.8*	nt
O=C1NCCOCc2cn(nn2)CC[C@@H]1Cc1ccc(F)cc1	0.6	nt	nt	nt	-3.9
COc1ccccc1CN1C[C@@H](C)[C@@H](OC)CN(C)C(=O)c2cc(NC(C)=O)ccc2OC[C@@H]1C	0.2	nt	nt	?	8.3
C[C@H](CO)N1C[C@H](C)[C@H](CN(C)Cc2ccc(C(=O)Nc3ccccc3N)cc2)Oc2ccc(NS(=O)(=O)c3cn(C)cn3)cc2CC1=O	-0.6	2.5	nt	-4.9	-8.3
O=C(c1cccc(-n2cccc2)c1)N1CCN(S(=O)(=O)c2ccccc2)CC1	-0.1	50.9*	-4.1	-10.9	-7.7	CASP1 counter=3.2
COc1cc(C=C2C(=O)C=CC2=O)ccc1O	2.2	79.0*	-9.9	-1.8	28.6
C[C@@H]1CN([C@H](C)CO)C(=O)c2cc(NC(=O)Nc3cccc4ccccc34)ccc2O[C@@H](C)CCCCO[C@@H]1CN(C)S(=O)(=O)c1ccccc1	0.3	nt	nt	nt	-8.9
COc1ccc(CN(C)C[C@@H]2OCCCC[C@@H](C)Oc3ccc(NC(=O)Nc4ccccc4)cc3C(=O)N([C@@H](C)CO)C[C@@H]2C)cc1	0.0	nt	nt	6.6	-24.0
Cc1ccc(S(=O)(=O)Nc2cccc3c2O[C@@H](CN(C)CC2CC2)[C@H](C)CN([C@H](C)CO)C3=O)cc1	0.1	-0.5	nt	?	nt
NC(=O)CCCn1c(C(=O)c2ccc(Cl)cc2)c2ccc([N+](=O)[O-])cc2[n+]1[O-]	0.0	6.2	-5.3	-8.0	5.7
O=C(CN1C(=O)/C(=C/c2ccco2)SC1=S)Nc1ccc(O)c(C(=O)O)c1	0.1	0.2	-6.0	-2.2	3.8
COc1ccc(CN(C)C[C@H]2Oc3c(NS(=O)(=O)c4ccc(C)cc4)cccc3C(=O)N([C@H](C)CO)C[C@@H]2C)cc1	-0.2	2.1	nt	31.3*	nt
COc1ccc(Nc2cc(C)c3cc([N+](=O)[O-])ccc3n2)cc1	0.0	-1.3	-30.7	28.4*	-12.3
O=S(=O)(c1ccc(F)cc1)N1CC[C@H]2[C@H](CO)Nc3ccc(-c4ccc(F)cc4)cc3[C@H]21	0.3	nt	nt	14.1	-21.1
COC(=O)C1=C(C)N(Cc2ccccc2C(F)(F)F)C(=NCc2ccc(OC)cc2)NC1c1ccc(Cl)cc1 (stereo not drawn)	0.1	-1.9	-2.7	-3.0	-12.6
C[C@@H]1CN([C@H](C)CO)C(=O)Cc2cc(NC(=O)C3CCCCC3)ccc2O[C@@H]1CN(C)Cc1ccccc1	0.1	1.4	nt	-7.3	nt
CO[C@H]1CN(C)C(=O)c2cc(NS(C)(=O)=O)ccc2OC[C@H](C)N(C(=O)c2ccc3c(c2)OCO3)C[C@@H]1C	0.3	-2.9	nt	41.7*	-11.8
CCCOc1ccc(NC(=O)Cc2ccc(S(=O)(=O)N3CCOCC3)s2)cc1OCCC	0.2	-2.7	-6.0	-7.0	-5.2
O=C1c2cccc3c([N+](=O)[O-])ccc(c23)C(=O)N1Cc1cccnc1	19.8*	5.9	-250.3	3.2	-12.8
CN(CC(=O)Nc1ccccc1Cl)C(=O)COC(=O)c1ccc([N+](=O)[O-])s1	-0.1	99.4*	-3.0	4.2	-2.5	CASP1 counter=-3.8
Cc1[nH]nc(NCCO)c1[N+](=O)[O-]	-0.1	2.2	5.3	-1.9	-158.1
O=C(CSc1ccc2nnc(-c3ccccn3)n2n1)Nc1ccccc1	0.2	-8.6	-9.8	71.5*	8.3
C[C@@H]1CN([C@@H](C)CO)C(=O)c2cc(C3=CCCC3)cnc2O[C@H]1CN(C)C(=O)CN(C)C	-0.3	-1.2	nt	-9.3	-2.0
CCCN1C[C@H](C)[C@H](OC)CN(C)C(=O)c2ccc(NC(=O)CC(F)(F)F)cc2OC[C@@H]1C	0.3	1.2	nt	33.5*	nt
SMILES	XiGFP reactiv	Casp6 inh	CaV13 ICDI inh	DENV2 CPE	FN deposit inh	others
Cc1noc(C)c1NC(=O)N(C)C[C@@H]1OCCCC[C@@H](C)Oc2ccc(NC(=O)Nc3ccc(C(F)(F)F)cc3)cc2C(=O)N([C@H](C)CO)C[C@@H]1C	0.0	-1.9	nt	1.4	4.8
CC(C)(C)NC(=O)C(=O)NN=C1CCCCCCCCCCC1	0.4	60.4*	-3.2	0.1	-14.9
O=C(Nc1ccccc1F)c1coc(=O)c(Br)c1	0.2	74.0*	-0.3	-0.2	-8.8
COc1ccccc1C#Cc1ccc2c(c1)[C@@H]1[C@@H](CCN1C(=O)c1ccccc1)[C@H](CO)N2	0.0	0.8	nt	45.1*	2.5
C[C@H](CO)N1C[C@H](C)[C@H](CN(C)C(=O)C2CC2)Oc2cc(-c3cncnc3)ccc2S1(=O)=O	-0.5	nt	nt	nt	4.2
Cc1cccn2c(=O)c3cc(C(=O)NCc4ccc(F)cc4)c(=N)n(CCCN4CCOCC4)c3nc12	?	0.6	116.5*	3.2	-11.8
CCc1nc2c(OCc3ccc(Cl)cc3)cccn2c1N(C=O)Cc1ccccc1	0.0	3.9	-3.4	1.1	2.0
Cc1[nH]nc(S(=O)CC(=O)O)c1[N+](=O)[O-] (stereo not drawn)	0.1	40.6*	-3.0	-7.4	6.4	CASP1 counter=9.2
C/C=C/c1ccc([C@@H]2[C@H](CO)N(Cc3cncnc3)C23CN(C(=O)COC)C3)cc1	0.0	2.5	nt	22.1*	-1.8
CCC(=O)N1[C@@H](CO)[C@@H](c2ccc(-c3ccc(F)cc3)cc2)C12CN(C(C)=O)C2	0.2	2.1	nt	-8.6	nt
COc1ccc(S(=O)(=O)N(C)C[C@@H]2OCc3cnnn3CCCC(=O)N([C@H](C)CO)C[C@H]2C)cc1	0.2	-0.7	-3.2	5.2	5.7
Cc1cccn2c(=O)c3cc(C(=O)NCc4ccco4)c(=N)n(CCc4ccccc4)c3nc12	-0.2	6.2	38.9*	0.5	-1.1
COc1ccc(C(=O)OCC(=O)Nc2ncc([N+](=O)[O-])s2)cc1OC	-0.1	56.9*	-7.0	0.2	1.6	CASP1 counter=-1.6
CCCNC(=O)N1CC2(CCN(C(=O)COC)CC2)c2c(n(C)c3cc(OC)ccc23)[C@@H]1CO	0.4	nt	nt	69.8*	nt
C[C@@H]1CN([C@H](C)CO)C(=O)c2cc(NS(=O)(=O)c3ccc(F)cc3)ccc2O[C@H]1CN(C)C(=O)NC1CCCCC1	0.0	1.6	nt	17.0	-1.0
